System: U2OS
Experiment: Multiplex assay against U2OS
Format: toxicity, cell-based
Conditions: human
In short: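 With compound added, live cells were imaged on a CQ1 microscope at 37°C and 5% CO2; staining with Hoechst33342, BioTracker Green Microtubule Cytoskeleton Dye, MitoTracker Red and Annexin V Alexa Fluor 680 had been done at seeding. The CellPathfinder machine-learning gating scheme split cells into Hoechst high-intensity objects or normal cells, normal cells into healthy, pyknosed or fragmented nuclei, and pyknosed cells into mitotic or apoptotic. The tubulin, mitochondrial-mass and membrane-permeability phenotypes are per cents of healthy-nucleus cells.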

[1] = 12 h, 1 µM, compound concentration 1 uM, replicate 1
[2] = 12 h, 1 µM, compound concentration 1 uM, replicate 2
[3] = 12 h, 10 µM, compound concentration 10 uM, replicate 1
[4] = 12 h, 10 µM, compound concentration 10 uM, replicate 2
[5] = 24 h, 1 µM, compound concentration 1 uM, replicate 1
[6] = 24 h, 1 µM, compound concentration 1 uM, replicate 2
[7] = 24 h, 10 µM, compound concentration 10 uM, replicate 1
[8] = 24 h, 10 µM, compound concentration 10 uM, replicate 2
[9] = 48 h, 1 µM, compound concentration 1 uM, replicate 1
[10] = 48 h, 1 µM, compound concentration 1 uM, replicate 2
[11] = 48 h, 10 µM, compound concentration 10 uM, replicate 1
[12] = 48 h, 10 µM, compound concentration 10 uM, replicate 2

In the case of `COc1ccc2c(c1)C(C(=O)N(Cc1ccc(N(C)C)cc1)c1ccc(C(C)C)cc1)CCC2.Cl` (configuration not stated), the “Population Apoptotic (%)” value [1] was 70%, the “Population Fragmented Nuclei (%)” value [1] was 36% and the “Population Healthy Nuclei (%)” value [1] was 54%. For the same compound, the “Population Hoechst High Intensity Objects (%)” value [1] was 4%, the “Population Membrane Permeable-Phenotype (%)” value [1] was 8% and the “Population Mitochondria Different-Phenotype (%)” value [1] was 5%. For the same compound, the “Population Mitotic Cells (%)” value [1] was 29%, the “Population Normal (%)” value [1] was 95% and the “Population Pyknosed Nuclei (%)” value [1] was 9%. For the same compound, the “Population Tubulin-Different-Phenotype (%)” value [1] was 4%, the “Total Cell Count” value [1] was 264 and the “Population Fragmented Nuclei (%)” value [2] was 17%. For the same compound, the “Population Healthy Nuclei (%)” value [2] was 73%, the “Population Hoechst High Intensity Objects (%)” value [2] was 3% and the “Population Membrane Permeable-Phenotype (%)” value [2] was 9%. The “Population Mitochondria Different-Phenotype (%)” value [2] was 3%, the “Population Mitotic Cells (%)” value [2] was 30% and the “Population Normal (%)” value [2] was 96%. For the same compound, the “Population Pyknosed Nuclei (%)” value [2] was 8%, the “Population Tubulin-Different-Phenotype (%)” value [2] was 2% and the “Total Cell Count” value [2] was 122. The “Population Apoptotic (%)” value [3] was 38%, the “Population Fragmented Nuclei (%)” value [3] was 27% and the “Population Healthy Nuclei (%)” value [3] was 50%. The “Population Hoechst High Intensity Objects (%)” value [3] was 4%, the “Population Membrane Permeable-Phenotype (%)” value [3] was 73% and the “Population Mitochondria Different-Phenotype (%)” value [3] was 55%. For the same compound, the “Population Mitotic Cells (%)” value [3] was 61%, the “Population Normal (%)” value [3] was 95% and the “Population Pyknosed Nuclei (%)” value [3] was 22%. The “Population Tubulin-Different-Phenotype (%)” value [3] was 80%, the “Total Cell Count” value [3] was 224 and the “Population Apoptotic (%)” value [4] was 60%. The “Population Fragmented Nuclei (%)” value [4] was 16%, the “Population Healthy Nuclei (%)” value [4] was 60% and the “Population Membrane Permeable-Phenotype (%)” value [4] was 43%. For the same compound, the “Population Mitochondria Different-Phenotype (%)” value [4] was 73%, the “Population Mitotic Cells (%)” value [4] was 40% and the “Population Pyknosed Nuclei (%)” value [4] was 23%. For the same compound, the “Population Tubulin-Different-Phenotype (%)” value [4] was 58%, the “Total Cell Count” value [4] was 113 and the “Population Apoptotic (%)” value [5] was 75%. For the same compound, the “Population Fragmented Nuclei (%)” value [5] was 27%, the “Population Healthy Nuclei (%)” value [5] was 61% and the “Population Hoechst High Intensity Objects (%)” value [5] was 4%. For the same compound, the “Population Membrane Permeable-Phenotype (%)” value [5] was 5%, the “Population Mitochondria Different-Phenotype (%)” value [5] was 4% and the “Population Mitotic Cells (%)” value [5] was 24%. For the same compound, the “Population Normal (%)” value [5] was 95%, the “Population Pyknosed Nuclei (%)” value [5] was 11% and the “Population Tubulin-Different-Phenotype (%)” value [5] was 4%. For the same compound, the “Total Cell Count” value [5] was 273, the “Population Apoptotic (%)” value [6] was 100% and the “Population Fragmented Nuclei (%)” value [6] was 18%. For the same compound, the “Population Healthy Nuclei (%)” value [6] was 73%, the “Population Hoechst High Intensity Objects (%)” value [6] was 2% and the “Population Mitochondria Different-Phenotype (%)” value [6] was 1%. For the same compound, the “Population Mitotic Cells (%)” value [6] was 0%, the “Population Normal (%)” value [6] was 97% and the “Population Pyknosed Nuclei (%)” value [6] was 7%. For the same compound, the “Population Tubulin-Different-Phenotype (%)” value [6] was 2%, the “Total Cell Count” value [6] was 146 and the “Population Apoptotic (%)” value [7] was 71%. The “Population Fragmented Nuclei (%)” value [7] was 25%, the “Population Healthy Nuclei (%)” value [7] was 50% and the “Population Hoechst High Intensity Objects (%)” value [7] was 2%. For the same compound, the “Population Membrane Permeable-Phenotype (%)” value [7] was 54%, the “Population Mitochondria Different-Phenotype (%)” value [7] was 42% and the “Population Mitotic Cells (%)” value [7] was 28%. The “Population Normal (%)” value [7] was 97%, the “Population Pyknosed Nuclei (%)” value [7] was 24% and the “Population Tubulin-Different-Phenotype (%)” value [7] was 49%. For the same compound, the “Total Cell Count” value [7] was 224, the “Population Apoptotic (%)” value [8] was 86% and the “Population Fragmented Nuclei (%)” value [8] was 20%. The “Population Healthy Nuclei (%)” value [8] was 57%, the “Population Hoechst High Intensity Objects (%)” value [8] was 9% and the “Population Membrane Permeable-Phenotype (%)” value [8] was 45%. For the same compound, the “Population Mitochondria Different-Phenotype (%)” value [8] was 53%, the “Population Mitotic Cells (%)” value [8] was 13% and the “Population Normal (%)” value [8] was 90%. For the same compound, the “Population Pyknosed Nuclei (%)” value [8] was 22%, the “Population Tubulin-Different-Phenotype (%)” value [8] was 48% and the “Total Cell Count” value [8] was 115. For the same compound, the “Population Apoptotic (%)” value [9] was 80%, the “Population Fragmented Nuclei (%)” value [9] was 21% and the “Population Healthy Nuclei (%)” value [9] was 65%. The “Population Hoechst High Intensity Objects (%)” value [9] was 2%, the “Population Membrane Permeable-Phenotype (%)” value [9] was 10% and the “Population Mitochondria Different-Phenotype (%)” value [9] was 5%. For the same compound, the “Population Mitotic Cells (%)” value [9] was 20%, the “Population Normal (%)” value [9] was 97% and the “Population Pyknosed Nuclei (%)” value [9] was 13%. For the same compound, the “Population Tubulin-Different-Phenotype (%)” value [9] was 3%, the “Total Cell Count” value [9] was 369 and the “Population Apoptotic (%)” value [10] was 93%. The “Population Fragmented Nuclei (%)” value [10] was 17%, the “Population Healthy Nuclei (%)” value [10] was 73% and the “Population Hoechst High Intensity Objects (%)” value [10] was 3%. For the same compound, the “Population Membrane Permeable-Phenotype (%)” value [10] was 6%, the “Population Mitochondria Different-Phenotype (%)” value [10] was 4% and the “Population Mitotic Cells (%)” value [10] was 6%. The “Population Normal (%)” value [10] was 96%, the “Population Pyknosed Nuclei (%)” value [10] was 8% and the “Population Tubulin-Different-Phenotype (%)” value [10] was 2%. The “Total Cell Count” value [10] was 203, the “Population Apoptotic (%)” value [11] was 73% and the “Population Fragmented Nuclei (%)” value [11] was 21%. For the same compound, the “Population Healthy Nuclei (%)” value [11] was 47%, the “Population Hoechst High Intensity Objects (%)” value [11] was 3% and the “Population Membrane Permeable-Phenotype (%)” value [11] was 43%. The “Population Mitochondria Different-Phenotype (%)” value [11] was 26%, the “Population Mitotic Cells (%)” value [11] was 26% and the “Population Normal (%)” value [11] was 96%. For the same compound, the “Population Pyknosed Nuclei (%)” value [11] was 30%, the “Population Tubulin-Different-Phenotype (%)” value [11] was 31% and the “Total Cell Count” value [11] was 265. For the same compound, the “Population Apoptotic (%)” value [12] was 92%, the “Population Fragmented Nuclei (%)” value [12] was 26% and the “Population Healthy Nuclei (%)” value [12] was 49%. The “Population Hoechst High Intensity Objects (%)” value [12] was 8%, the “Population Mitochondria Different-Phenotype (%)” value [12] was 36% and the “Population Mitotic Cells (%)” value [12] was 7%. For the same compound, the “Population Normal (%)” value [12] was 91%, the “Population Pyknosed Nuclei (%)” value [12] was 24% and the “Population Tubulin-Different-Phenotype (%)” value [12] was 42%. For the same compound, the “Total Cell Count” value [12] was 126.

From ChEMBL document CHEMBL5058577, “EUbOPEN Chemogenomics Library 2 (Multiplex)” (2022)
